Assay results from ChEMBL document CHEMBL3352456, “Design, synthesis and biological activity of a novel Rutin analogue with improved lipid soluble properties” (Bioorg Med Chem, 2015).
Calls of active or inactive are those of the source. No cut-off for these calls is given here.

How the values were obtained:
Trichophyton violaceum = test: Antifungal activity against Trichophyton violaceum Malmsten CBS 459.61 assessed as growth inhibition at 100 ug/ml measured on day 7 by sabouraud dextrose agar diffusion method relative to control; assay type: functional; conditions: Malmsten CBS 459.61, 168 h, read-out: GI
Procedure, shortened: (§1)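 Dermatophyte strains kept on Sabouraud dextrose agar slants. Mycelium disks (10 mm) from a stationary-phase culture grown at 26 ± 1 °C on cellophane over SDA to log phase, then moved onto SDA containing compound added from DMSO stock at 45 °C (final DMSO 0.1%; DMSO-only controls). Colony diameter measured daily for 7 days. % inhibition = (dex − dex')/dex × 100. Three replicates per concentration; mean of three independent experiments.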

K562 [1] = test: Induction of apoptosis in human K562 cells assessed as early apoptotic cells at 10 uM after 3 days by Annexin-V staining-based assay (reference value: 5.41%); assay type: functional
Trichophyton rubrum [2] = test: Antifungal activity against Trichophyton rubrum (Castellani) Sabouraud IHME 4321 assessed as growth inhibition at 100 ug/ml measured on day 7 by sabouraud dextrose agar diffusion method relative to control; assay type: functional; conditions: (Castellani) Sabouraud IHME 4321, 168 h, read-out: GI; procedure, shortened: as §1
Trichophyton rubrum [3] = test: Antifungal activity against Trichophyton rubrum (Castellani) Sabouraud IHME 4321 assessed as growth inhibition at 20 ug/ml measured on day 7 by sabouraud dextrose agar diffusion method relative to control; assay type: functional; conditions: (Castellani) Sabouraud IHME 4321, 168 h, read-out: GI; procedure, shortened: as §1
Nannizzia gypsea [4] = test: Antifungal activity against Nannizzia gypsea (Bodin) Guiart et Grigoraki CBS 286.63 assessed as growth inhibition at 20 ug/ml measured on day 7 by sabouraud dextrose agar diffusion method relative to control; assay type: functional; procedure, shortened: as §1
K562 [5] = test: Induction of apoptosis in human K562 cells assessed as apoptotic cells at 5 uM after 3 days by Annexin-V staining-based assay (reference value: 11.37%); assay type: functional
K562 [6] = test: Induction of apoptosis in human K562 cells assessed as live cells at 5 uM after 3 days by Annexin-V staining-based assay (reference value: 87.33%); assay type: functional
K562 [7] = test: Induction of apoptosis in human K562 cells assessed as dead cells at 1000 uM after 3 days by Annexin-V staining-based assay (reference value: 1.29%); assay type: functional
K562 [8] = test: Induction of apoptosis in human K562 cells assessed as dead cells at 10 uM after 3 days by Annexin-V staining-based assay (reference value: 1.29%); assay type: functional
[9] = Antioxidant activity assessed as superoxide anion radical scavenging by photochemiluminescence method relative to trolox; assay type: physicochemical
Procedure, shortened: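 Superoxide was generated photochemically from luminol under UV light (351 nm). Lag time (water-soluble, ACW) or integrated light emission over 180 s (lipid-soluble, ACL) was compared with a Trolox standard curve. Samples were centrifuged 5 min at 16000 g and diluted 1:40 in water (ACW) or methanol (ACL). Triplicate determinations.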

Paraphyton cookei [10] = test: Antifungal activity against Nannizzia cajetani Ajello CBS 495.70 assessed as growth inhibition at 20 ug/ml measured on day 7 by sabouraud dextrose agar diffusion method relative to control; assay type: functional; conditions: Ajello CBS 495.70, 168 h, read-out: GI; procedure, shortened: as §1
Nannizzia gypsea [11] = test: Antifungal activity against Nannizzia gypsea (Bodin) Guiart et Grigoraki CBS 286.63 assessed as growth inhibition at 100 ug/ml measured on day 7 by sabouraud dextrose agar diffusion method relative to control; assay type: functional; procedure, shortened: as §1
Epidermophyton floccosum = test: Antifungal activity against Epidermophyton floccosum (Hartz) Langeron and Milochevitch CBS 358.93 assessed as growth inhibition at 20 ug/ml measured on day 7 by sabouraud dextrose agar diffusion method relative to control; assay type: functional; conditions: (Hartz) Langeron and Milochevitch CBS 358.93, 168 h, read-out: GI; procedure, shortened: as §1
[12] = Antifungal activity against Microsporum canis Bodin CBS 4727 assessed as growth inhibition at 20 ug/ml measured on day 7 by sabouraud dextrose agar diffusion method relative to control; assay type: functional; procedure, shortened: as §1
K562 [13] = test: Induction of apoptosis in human K562 cells assessed as apoptotic cells at 1000 uM after 3 days by Annexin-V staining-based assay (reference value: 11.37%); assay type: functional
K562 [14] = test: Induction of apoptosis in human K562 cells assessed as live cells at 500 uM after 3 days by Annexin-V staining-based assay (reference value: 87.33%); assay type: functional
K562 [15] = test: Induction of apoptosis in human K562 cells assessed as dead cells at 500 uM after 3 days by Annexin-V staining-based assay (reference value: 1.29%); assay type: functional
K562 [16] = test: Induction of apoptosis in human K562 cells assessed as live cells at 1000 uM after 3 days by Annexin-V staining-based assay (reference value: 87.33%); assay type: functional
[17] = Antioxidant activity assessed as inhibition of AAPH-induced peroxyl radical generation by oxygen radical absorbance capacity assay relative to trolox; assay type: physicochemical
Procedure, shortened: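 Run at 37 °C and pH 7.4 with fluorescein (85 nM) as the probe and AAPH as the peroxyl radical source. Compounds were dissolved fresh in PBS. Fluorescence read at ex 485/em 538 nm every 5 min for up to 30 min after AAPH addition. Net area under the decay curve (blank minus sample) was calibrated against Trolox at 10–50 μM and given as Trolox equivalents.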

K562 [18] = test: Induction of apoptosis in human K562 cells assessed as late apoptotic cells at 1000 uM after 3 days by Annexin-V staining-based assay (reference value: 5.96%); assay type: functional
K562 [19] = test: Induction of apoptosis in human K562 cells assessed as early apoptotic cells at 1000 uM after 3 days by Annexin-V staining-based assay (reference value: 5.41%); assay type: functional
K562 [20] = test: Induction of apoptosis in human K562 cells assessed as early apoptotic cells at 500 uM after 3 days by Annexin-V staining-based assay (reference value: 5.41%); assay type: functional
Paraphyton cookei [21] = test: Antifungal activity against Nannizzia cajetani Ajello CBS 495.70 assessed as growth inhibition at 100 ug/ml measured on day 7 by sabouraud dextrose agar diffusion method relative to control; assay type: functional; conditions: Ajello CBS 495.70, 168 h, read-out: GI; procedure, shortened: as §1
Nannizzia gypsea [22] = test: Antifungal activity against Microsporum gypseum (Bodin) Guiart and Grigorakis IHME 3999 assessed as growth inhibition at 100 ug/ml measured on day 7 by sabouraud dextrose agar diffusion method relative to control; assay type: functional; conditions: (Bodin) Guiart and Grigorakis IHME 3999, 168 h, read-out: GI; procedure, shortened: as §1
K562 [23] = test: Induction of apoptosis in human K562 cells assessed as late apoptotic cells at 10 uM after 3 days by Annexin-V staining-based assay (reference value: 5.96%); assay type: functional
Nannizzia gypsea [24] = test: Antifungal activity against Microsporum gypseum (Bodin) Guiart and Grigorakis IHME 3999 assessed as growth inhibition at 20 ug/ml measured on day 7 by sabouraud dextrose agar diffusion method relative to control; assay type: functional; procedure, shortened: as §1
[25] = Antifungal activity against Microsporum canis Bodin CBS 4727 assessed as growth inhibition at 100 ug/ml measured on day 7 by sabouraud dextrose agar diffusion method relative to control; assay type: functional; procedure, shortened: as §1

C[C@@H]1O[C@@H](OC[C@H]2O[C@@H](Oc3c(-c4ccc(O)c(O)c4)oc4cc(O)cc(O)c4c3=O)[C@H](O)[C@@H](O)[C@@H]2O)[C@H](O)[C@H](O)[C@H]1O [RUTIN]
inhibition of growth at 100 µg/mL (Trichophyton violaceum): 4.2% | Activity (K562 [1]): inactive | inhibition of growth at 100 µg/mL (Trichophyton rubrum [2]): 9.9% | inhibition of growth at 20 µg/mL (Trichophyton rubrum [3]): 6.1% | growth inhibition (GI) (Nannizzia gypsea [4]): inactive | Activity (K562 [5]): inactive | Activity (K562 [6]): inactive | Activity (K562 [7]): 0.4% | Activity (K562 [8]): inactive | Activity [9]: 1883.08 µmol/g | inhibition of growth at 20 µg/mL (Paraphyton cookei [10]): 3.3% | growth inhibition (GI) (Nannizzia gypsea [11]): inactive | inhibition of growth at 20 µg/mL (Epidermophyton floccosum): 1.9% | growth inhibition (GI) [12]: inactive | Activity (K562 [13]): 14.75% | Activity (K562 [14]): 88.15% | Activity (K562 [15]): 0.65% | Activity (K562 [16]): 84.85% | Activity [17]: 10708.06 µmol/g | Activity (K562 [18]): 6.15% | Activity (K562 [19]): 8.6% | Activity (K562 [20]): 9.15% | inhibition of growth at 100 µg/mL (Paraphyton cookei [21]): 12.3% | inhibition of growth at 100 µg/mL (Nannizzia gypsea [22]): 4.1% | Activity (K562 [23]): inactive | growth inhibition (GI) (Nannizzia gypsea [24]): inactive | growth inhibition (GI) [25]: inactive
